The source of these data is ChEMBL document CHEMBL5390200, “Synthesis and evaluation of DAG-lactone derivatives with HIV-1 latency reversing activity” (Eur J Med Chem, 2023).

The structures appear in SMILES notation.

The test system of data set [1] is Human immunodeficiency virus 1. The experiment in a line: HIV1-latency reversing activity in human ACH-2 cell line incubated for 48 hrs. It is filed as functional, organism-based. Conditions: Human immunodeficiency virus 1, ACH-2, 48 h; call rule not given here.
Data set [2] has as its system Human immunodeficiency virus 1. In words: HIV1-latency reversing activity in human J-Lat 10.6 cells assessed as change in GFP expression incubated for 24 hrs by flow cytometric analysis. It is filed as functional, organism-based. Conditions: Human immunodeficiency virus 1, J-Lat 10.6, 24 h. The procedure, abridged: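 Cells seeded at 2 × 10^5 per well and exposed to a range of compound concentrations for 24 h; 10 nM PMA served as reference. GFP-positive cells counted by flow cytometry. Means ± SD from at least two independent experiments.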
Background: A flow cytometer gives signals particle by particle.

Data set [3] in a line: Cytotoxicity against human Jurkat cells assessed as reduction in cell viability incubated for 24 hrs by Ghost dye 780 staining based flow cytometric analysis. It is filed as toxicity.
Data set [4] deals with Protein kinase C delta type (Homo sapiens, UniProt Q05655). In words: Binding affinity to PKCdelta C1B domain (231 to 281 residues) (unknown origin) by 6-methoxynaphthalene DAG lactone probe based fluorescence quenching assay.
Data set [5] in a line: Stability of the compound assessed as porcine liver esterase-mediated hydrolysis measured after 1 to 24 hrs by HPLC analysis. It counts as ADME, Sus scrofa. As to conditions: pig, isolated protein; time 1-24 hrs. The procedure, abridged:
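Compounds taken from 100 mM DMSO stock to 1 mM final in 50 mM HEPES pH 7.2 with 0.01 U PLE, then held at 37 °C. Aliquots sampled at 1, 3, 6 and 24 h and quenched into equal volume MeCN/0.1% TFA. C18 reversed-phase HPLC with 0–95% MeCN gradient over 40 min, UV detection at 245 nm. Residual peak area normalized to 0 h.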

Data set [6] deals with Human immunodeficiency virus 1. The experiment in a line: HIV1-latency reversing activity in human U1 cells incubated for 2 days. Conditions: Human immunodeficiency virus 1, U1, 48 h. It counts as functional, organism-based.

Sequence of Protein kinase C delta type (Q05655 whole entry, the tested form may be a part): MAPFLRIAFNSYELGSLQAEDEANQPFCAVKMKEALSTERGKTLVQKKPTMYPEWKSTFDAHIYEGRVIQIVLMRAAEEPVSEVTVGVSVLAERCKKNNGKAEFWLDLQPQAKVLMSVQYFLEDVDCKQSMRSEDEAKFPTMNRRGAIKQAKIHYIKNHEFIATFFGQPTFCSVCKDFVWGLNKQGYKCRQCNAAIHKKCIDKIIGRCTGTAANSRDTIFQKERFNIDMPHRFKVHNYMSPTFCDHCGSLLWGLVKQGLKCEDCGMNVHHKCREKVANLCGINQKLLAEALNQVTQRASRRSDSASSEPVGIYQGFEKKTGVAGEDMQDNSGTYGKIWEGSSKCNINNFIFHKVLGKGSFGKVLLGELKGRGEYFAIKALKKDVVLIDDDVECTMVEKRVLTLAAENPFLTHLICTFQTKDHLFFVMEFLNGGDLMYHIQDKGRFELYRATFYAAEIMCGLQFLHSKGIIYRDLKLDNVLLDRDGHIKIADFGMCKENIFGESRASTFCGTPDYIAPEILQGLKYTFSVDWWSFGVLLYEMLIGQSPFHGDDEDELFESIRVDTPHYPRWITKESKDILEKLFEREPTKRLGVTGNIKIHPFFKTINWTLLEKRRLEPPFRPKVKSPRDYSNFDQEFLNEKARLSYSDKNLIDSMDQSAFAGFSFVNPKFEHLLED

What is called EC50 is the concentration needed to bring the measured effect to its halfway point. On to `CCCCCCCCCCc1ccc2c(c1)N(C)[C@@H](C(C)C)C(=O)N[C@H](CO)C2`, for which, in data set [1], the EC50 was 25 nM.

In general, CC50 refers to the concentration at which the toxic effect on the cells reaches its halfway point. A word on the IC50: it is the point on the concentration scale where inhibition reaches its midpoint. As for `CCCCCCCCCC(=O)OCC1(CO)CC(=C(C)C)C(=O)O1` (centres undefined), in data set [2], the EC50 was > 10000 nM. Also, the half-maximal cytotoxic concentration (CC50) at 24 h in data set [3] was > 10000 nM. Further, the IC50 in data set [4] (read-out: IC50) came to 2200 nM. The Stability result in data set [5] was “Unstable”.

As to `CC(C)=C1CC(CO)(COC(=O)C2CCC(C)CC2)OC1=O` (centres undefined), the EC50 in data set [2] is > 10000 nM.

Regarding `CCCCCCC(CCCCCC)C(=O)OCC1(CO)CC(=C(C)C)C(=O)O1` (centres undefined), the EC50 in data set [2] came out at 220 nM. Further, the CC50 at 24 h in data set [3] was > 10000 nM. In data set [4] (read-out: IC50), the IC50 worked out at 690 nM. Besides, the Stability entry in data set [5] is “Stable”.

Turning to `CC(C)=C1CC(CO)(COC(=O)C(C)(C)C)OC1=O` (centres undefined), in data set [2], the EC50 is > 10000 nM. For the same molecule, the CC50 at 24 h in data set [3] is > 10000 nM. Also, in data set [4] (read-out: IC50), the IC50 is > 10000 nM. Besides, the Stability result in data set [5] is reported as “Stable”.

In the case of `CCCCCCCC(CCCCCCC)C(=O)OCC1(CO)CC(=C(C)C)C(=O)O1` (centres undefined), in data set [2], the EC50 came to 380 nM. The CC50 at 24 h in data set [3] is > 10000 nM.

Take `CC(C)=C1CC(CO)(COC(=O)C(C)C)OC1=O` (centres undefined): the EC50 in data set [2] was > 10000 nM.

Regarding `CCCCCC(CCCCC)C(=O)OCC1(CO)CC(=C(C)C)C(=O)O1` (centres undefined), the concentration giving a half-maximal response (EC50) in data set [2] is 430 nM. The CC50 at 24 h in data set [3] was > 10000 nM.

For `C=C(C)[C@]12C[C@@H](COC(=O)c3ccccc3)[C@@]34O[C@@]5(O[C@@H]1[C@@H]3[C@@H]1O[C@]1(CO)[C@@H](O)[C@@]1(O)[C@H]4[C@H]([C@H](C)[C@@H]1OC(=O)c1ccccc1)[C@H](C)CCCCCC[C@H]5O)O2`, the EC50 in data set [6] is 0.018 nM.

Turning to `CC(C)=C1CC(CO)(COC(=O)c2ccc3ccccc3c2)OC1=O` (centres undefined), in data set [2], the EC50 was > 10000 nM.

Consider `CC(C)=C1CC(CO)(COC(=O)C2CCCCC2)OC1=O` (centres undefined), for which the EC50 in data set [2] was > 10000 nM.

`CCCC(CCC)C(=O)OCC1(CO)CC(=C(C)C)C(=O)O1` (centres undefined): the EC50 in data set [2] was 2000 nM. For the same molecule, in data set [3], the CC50 at 24 h was > 10000 nM. Also, the Stability entry in data set [5] is “Stable”.

In the case of `CCCCC(=O)OCC1(CO)CC(=C(C)C)C(=O)O1` (centres undefined), the EC50 in data set [2] is > 10000 nM.

Consider `CCC(CC)C(=O)OCC1(CO)CC(=C(C)C)C(=O)O1` (centres undefined), for which the EC50 in data set [2] is > 10000 nM.

`CCCCC(CCCC)C(=O)OCC1(CO)CC(=C(C)C)C(=O)O1` (centres undefined): the EC50 in data set [2] is 820 nM. Besides, in data set [3], the CC50 at 24 h is > 10000 nM.

Turning to `CC(=O)OCC1(CO)CC(=C(C)C)C(=O)O1` (centres undefined), in data set [2], the EC50 is > 10000 nM. Moreover, in data set [3], the 50% cytotoxic concentration (CC50) at 24 h is > 10000 nM. Further, in data set [4], the IC50 entry was “Not Active”.

As to `CC(C)=C1CC(CO)(COC(=O)c2ccccc2)OC1=O` (centres undefined), the EC50 in data set [2] is > 10000 nM.

As to `CCCCCCCCC(CCCCCCCC)C(=O)OCC1(CO)CC(=C(C)C)C(=O)O1` (centres undefined), the EC50 in data set [2] turned out to be 340 nM. Also, the CC50 at 24 h in data set [3] is > 10000 nM.

As for `CCCCCCCCCC(CCCCCCCCC)C(=O)OCC1(CO)CC(=C(C)C)C(=O)O1` (centres undefined), the EC50 in data set [2] came out at 310 nM. For the same molecule, the CC50 at 24 h in data set [3] was > 10000 nM. The IC50 in data set [4] (read-out: IC50) turned out to be 560 nM.

Regarding `CC(=O)O[C@@]12C[C@@H](C)[C@@]3(O)[C@@H](C=C(CO)C[C@]4(O)C(=O)C(C)=C[C@@H]34)[C@@H]1C2(C)C` [PROSTRATIN], the CC50 at 24 h in data set [3] is > 10000 nM.
